18 molecules from ChEMBL document CHEMBL2040716, “Discovery of a new antileishmanial hit in 8-nitroquinoline series” (Eur J Med Chem, 2012) can be followed below.

The structures appear in SMILES notation. Bounds are passed on as bounds.

Data set [1] is described as follows: Cytotoxicity against mouse J774A1 cells after 72 hrs by MTT assay. In kind it is cell-based, J774.A1. In short, it runs like this: (§1)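 Cells plated in RPMI with 10% FBS, L-glutamine, penicillin/streptomycin at 37 °C, 6% CO2. After 24 h, a range of compound concentrations was added for 72 h. Wells checked for precipitate; MTT for 2 h at 37 °C; formazan dissolved in DMSO; A570 with 630 nm reference. Viability as % of untreated control; CC50 from dose-response curve, mean of two independent experiments.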
For orientation: Tetrazolium dyes change colour on reduction, which living cells bring about.

Data set [2] in a line: Selectivity index, ratio of CC50 for mouse J774A1 cells to IC50 for Leishmania donovani MHOM/IN/00/DEVI promastigotes. The class given is functional, J774.A1. In short, it runs like this:
(§2)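 SI computed as CC50 (HepG2 or J774) divided by L. donovani promastigote IC50. Both values come from the MTT assays above, each the mean of two independent experiments.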

Data set [3] in a line: Cytotoxicity against human HepG2 cells after 72 hrs by MTT assay. In kind it is cell-based. In short, it runs like this: as §1
The test system of data set [4] is Leishmania donovani. Kind of data set: Antileishmanial activity against Leishmania donovani MHOM/IN/00/DEVI promastigotes after 72 hrs by MTT assay. In kind it is functional, organism-based. In short, it runs like this: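 Late log-phase promastigotes in Schneider's medium with 20% FCS, 2 mM L-glutamine, penicillin/streptomycin, at 10^6 parasites/mL. Compounds in DMSO (final <0.5% v/v) over a concentration range, in duplicate, 72 h at 27 °C. MTT 0.5 mg/mL added for 6 h at 27 °C; pellet dissolved in DMSO; A570. IC50 by non-linear regression versus control; mean of two independent experiments.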

Data set [5] in a line: Selectivity index, ratio of CC50 for human HepG2 cells to IC50 for Leishmania donovani MHOM/IN/00/DEVI promastigotes. In kind it is functional. In short, it runs like this: as §2
In data set [6] the test system is Leishmania infantum. Nature of the data set: Antileishmanial activity against Leishmania infantum MCAN/ES/98/LLM-877 promastigotes after 72 hrs by MTT assay. The following applies: MCAN/ES/98/LLM-877, 72 h. In kind it is functional, organism-based.
Data set [7] has as its system Leishmania donovani. Kind of data set: Antileishmanial activity against Leishmania donovani MHOM/IN/00/DEVI amastigotes infected in mouse J774A.1 cells after 120 hrs by Giemsa staining-based microscopic analysis. Particulars: J774.A1, 120 h.
Data set [8] concerns Toxoplasma gondii. Nature of the data set: Antitoxoplasmic activity against Toxoplasma gondii PRU tachyzoites infected in human HFF cells assessed as beta-galactosidase activity after 72 hrs by colorimetric assay. In kind it is functional, cell-based. In short, it runs like this:
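HFF monolayers grown to confluence (3.10^4 cells/well) in RPMI with 10% FCS at 37 °C, 6% CO2. Infected with 1 × 10^4 PRU-β-Gal tachyzoites for 3 h, then compounds (DMSO <0.5% v/v) added in triplicate for 72 h. 1 mM CPRG for 6 h; read at 570 and 630 nm, blanked on uninfected wells. IC50 by non-linear regression; mean of two experiments.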

What is called CC50 is the concentration that lowers cell viability or growth by half. A word on the IC50: it is the concentration that gives 50% inhibition. With `O=Cc1ccc2ccccc2n1`, the results for the CC50 at 72 h in data set [1] and in data set [3] were 28.8 µM and more than 100 µM, respectively. Also, in data set [2], the “Ratio CC50/IC50” value is listed as less than 0.58. The IC50 in data set [4] is more than 50 µM.

Consider `Cc1ccc2cc([N+](=O)[O-])ccc2n1`, for which the CC50 at 72 h in data set [1] and in data set [3] was more than 100 µM each time. Also, the IC50 in data set [4] is more than 50 µM.

Turning to `O=[N+]([O-])c1cccc2ncccc12`, the half-maximal cytotoxic concentration (CC50) at 72 h in data set [1] and in data set [3] was more than 100 µM each time. In data set [4], this molecule registered an IC50 of more than 50 µM.

Consider `O=[N+]([O-])c1cccc2cccnc12`, for which the CC50 at 72 h in data set [1] and in data set [3] was more than 100 µM in each case. In addition, the IC50 in data set [4] was more than 50 µM.

Turning to `Cc1ccc2cccc([N+](=O)[O-])c2n1`, the CC50 at 72 h in data set [1] and in data set [3] was more than 100 µM in each case. Moreover, the IC50 in data set [4] was more than 50 µM.

Consider `Oc1ccc2ccccc2n1`, for which the CC50 at 72 h in data set [1] and in data set [3] was more than 100 µM throughout. In data set [4], this molecule had an IC50 of more than 50 µM.

As to `O=Cc1ccc2c([N+](=O)[O-])cccc2n1`, the “Ratio CC50/IC50” value is given as less than 1.8 in data set [5] and less than 0.46 in data set [2]. Besides, the figures for the half-maximal cytotoxic concentration (CC50) at 72 h in data set [1] and in data set [3] were 22.8 µM and 92 µM, respectively. The molecule further displayed a half-inhibitory concentration (IC50) in data set [4] of more than 50 µM.

With `Clc1ccc2ccccc2n1`, the CC50 at 72 h in data set [1] and in data set [3] was more than 100 µM throughout. This molecule also gave an IC50 in data set [4] of more than 50 µM.

With `O=[N+]([O-])c1cccc2nc(Cl)ccc12`, the CC50 at 72 h in data set [1] and in data set [3] was more than 100 µM in each case. Moreover, in data set [4], the 50% inhibitory concentration (IC50) was more than 50 µM.

With `O=[N+]([O-])c1cccc2nc(O)ccc12`, the CC50 at 72 h in data set [1] and in data set [3] was more than 100 µM each time. The molecule further came in with an IC50 in data set [4] of more than 50 µM.

For `O=[N+]([O-])c1ccc2nc(O)ccc2c1`, the CC50 at 72 h is 83.7 µM in data set [1] and more than 100 µM in data set [3]. The “Ratio CC50/IC50” value in data set [2] is less than 1.7. This molecule also yielded a half-maximal inhibitory concentration (IC50) in data set [4] of more than 50 µM.

`C[C@@H]1[C@H](O)[C@@H](C)/C=C/C=C/C=C/C=C/C=C/C=C/C=C/[C@H](O[C@@H]2O[C@H](C)[C@@H](O)[C@H](N)[C@@H]2O)C[C@@H]2O[C@](O)(C[C@@H](O)C[C@@H](O)[C@H](O)CC[C@@H](O)C[C@@H](O)CC(=O)O[C@H]1C)C[C@H](O)[C@H]2C(=O)O` [AMPHOTERICIN B] yielded a CC50 at 72 h in data set [1] of 3.1 µM. For the same molecule, the IC50 in data set [6] was 0.05 µM; in data set [4] it was 0.1 µM.

On to `COc1cccc2c1C(=O)c1c(O)c3c(c(O)c1C2=O)C[C@@](O)(C(=O)CO)C[C@@H]3O[C@H]1C[C@H](N)[C@H](O)[C@H](C)O1` [DOXORUBICIN], for which the cytotoxic concentration (CC50) at 72 h in data set [1] came to 0.02 µM.

With `CCCCCCCCCCCCCCCCOP(=O)([O-])OCC[N+](C)(C)C` [MILTEFOSINE], the CC50 at 72 h was determined as 94.6 µM in data set [1] and 50.3 µM in data set [3]. Moreover, the IC50 in data set [6] was 11.6 µM; in data set [7], 6.8 µM.

Regarding `N=C(N)c1ccc(OCCCCCOc2ccc(C(=N)N)cc2)cc1` [PENTAMIDINE], the figures for the “Ratio CC50/IC50” value in data set [5] and in data set [2] were 0.38 and 0.17, respectively. Moreover, the values for the half-maximal cytotoxic concentration (CC50) at 72 h in data set [1] and in data set [3] were 1 µM and 2.3 µM, respectively. The half-inhibitory concentration (IC50) is 8.2 µM in data set [6], more than 20 µM in data set [7] and 6 µM in data set [4].

As for `CCc1nc(N)nc(N)c1-c1ccc(Cl)cc1` [PYRIMETHAMINE], in data set [8], the IC50 turned out to be 0.8 µM.

As to `Cc1ccc2ccccc2n1` [QUINALDINE], the CC50 at 72 h in data set [1] and in data set [3] was more than 100 µM throughout. For the same molecule, in data set [4], the IC50 was more than 50 µM.

For `c1ccc2ncccc2c1` [QUINOLINE], the 50% cytotoxic concentration (CC50) at 72 h in data set [1] and in data set [3] was more than 100 µM each time. The same molecule registered an IC50 in data set [4] of more than 50 µM.
